Measured values reported in ChEMBL document CHEMBL3621166, “Synthesis, Structure-Activity Relationship, and Mechanistic Investigation of Lithocholic Acid Amphiphiles for Colon Cancer Therapy” (Medchemcomm, 2015).
Activity calls are given as the source filed them. The rule behind the calls is not given here.

How the values were obtained:
HCT-116 [1] = experiment: Cytotoxicity against human HCT116 cells assessed as cell viability after 48 hrs by MTT assay; format: functional, cell-based; conditions: HCT-116, 48 h
[2] = Retention time of the compound by HPLC method; format: physicochemical
[3] = Cytotoxicity against human DLD1 cells assessed as cell viability after 48 hrs by MTT assay; format: functional, cell-based; conditions: DLD-1, 48 h
[4] = Cytotoxicity against human HCT8 cells assessed as cell viability after 48 hrs by MTT assay; format: functional, cell-based; conditions: HCT-8, 48 h
HCT-116 [5] = experiment: Cell cycle arrest in human HCT116 cells at 15 to 50 uM after 48 hrs using propidium iodide staining by FACS analysis; format: functional, cell-based
Outline: (§1)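 Cells seeded at ~2 × 10^5 per well, treated after 24 h at 15, 25 and 50 μM for 48 h. Harvested by trypsin, washed in cold PBS and fixed in 70% ice-cold ethanol. RNase-treated 1 h at 37 °C, stained with propidium iodide (50 μg mL−1) 20 min at room temperature, and analysed by FACS. Triplicate, mean ± SD.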

HCT-116 [6] = experiment: Induction of apoptosis in human HCT116 cells assessed as late apoptotic cells at 15 uM after 48 hrs using annexin-V FITC and propidium iodide staining by flow cytometry (reference value: 1.59%); format: functional
HCT-8 [7] = experiment: Inhibition of colony formation in human HCT8 cells at 15 to 50 uM after 2 weeks using crystal violet staining; format: functional, cell-based
Outline: (§2)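 Cells plated at 200 per well and treated after 24 h adherence at 15, 25 or 50 μM. Colonies stained with crystal violet after 2 weeks and counted. Plating efficiency taken from untreated wells, survival fraction from treated colony counts. Two experiments in duplicate, mean ± SD.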

HCT-116 [8] = experiment: Induction of apoptosis in human HCT116 cells assessed as late apoptotic cells at 50 uM after 48 hrs using annexin-V FITC and propidium iodide staining by flow cytometry (reference value: 1.59%); format: functional
DLD-1 = experiment: Inhibition of colony formation in human DLD1 cells at 15 to 50 uM after 2 weeks using crystal violet staining; format: functional, cell-based; outline: as §2
[9] = Cell cycle arrest in human HCT8 cells at 15 to 50 uM after 48 hrs using propidium iodide staining by FACS analysis; format: functional, cell-based; conditions: HCT-8; outline: as §1
HCT-116 [10] = experiment: Induction of apoptosis in human HCT116 cells assessed as early apoptotic cells at 25 uM after 48 hrs using annexin-V FITC and propidium iodide staining by flow cytometry (reference value: 4.80%); format: functional
HCT-116 [11] = experiment: Inhibition of colony formation in human HCT116 cells at 15 to 50 uM after 2 weeks using crystal violet staining; format: functional, cell-based; outline: as §2
HCT-116 [12] = experiment: Induction of apoptosis in human HCT116 cells assessed as early apoptotic cells at 15 uM after 48 hrs using annexin-V FITC and propidium iodide staining by flow cytometry (reference value: 4.80%); format: functional
HCT-116 [13] = experiment: Induction of apoptosis in human HCT116 cells assessed as late apoptotic cells at 25 uM after 48 hrs using annexin-V FITC and propidium iodide staining by flow cytometry (reference value: 1.59%); format: functional
HCT-116 [14] = experiment: Induction of apoptosis in human HCT116 cells assessed as early apoptotic cells at 50 uM after 48 hrs using annexin-V FITC and propidium iodide staining by flow cytometry (reference value: 4.80%); format: functional
[15] = Cell cycle arrest in human DLD1 cells at 15 to 50 uM after 48 hrs using propidium iodide staining by FACS analysis; format: functional, cell-based; conditions: DLD-1; outline: as §1
HCT-116 [16] = experiment: Ratio of lithocholic acid IC50 to compound IC50 for human HCT116 cells assessed as cell viability after 48 hrs by MTT assay; format: functional
HCT-116 [17] = experiment: Induction of apoptosis in human HCT116 cells assessed as apoptotic cells at 50 uM after 48 hrs using annexin-V FITC and propidium iodide staining by flow cytometry relative to lithocholic acid; format: functional
A549 [18] = experiment: Selectivity ratio of human HCT116 cells over human A549 cells; format: functional
[19] = Selectivity ratio of human HCT8 cells over human THP1 cells; format: ADME, cell-based, THP-1; conditions: HCT8 cells versus THP1 cells
HCT-116 [20] = experiment: Induction of apoptosis in human HCT116 cells assessed as apoptotic cells at 25 uM after 48 hrs using annexin-V FITC and propidium iodide staining by flow cytometry relative to lithocholic acid; format: functional
HCT-116 [21] = experiment: Induction of apoptosis in human HCT116 cells assessed as increased level of cleaved caspase-7 at 10 to 50 uM by Western blot analysis; format: functional, cell-based
HCT-116 [22] = experiment: Induction of apoptosis in human HCT116 cells assessed as increased level of cleaved caspase-3 at 10 to 50 uM by Western blot analysis; format: functional, cell-based
[23] = Cell cycle arrest in human HCT8 cells assessed as accumulation at sub-G1 phase at 50 uM after 48 hrs using propidium iodide staining by FACS analysis; format: functional, cell-based; conditions: HCT-8; outline: as §1
[24] = Selectivity ratio of human HCT8 cells over CHO cells; format: ADME, cell-based; conditions: Chinese hamster (CHO), HCT8 cells versus CHO cells
HCT-116 [25] = experiment: Induction of apoptosis in human HCT116 cells xenografted in nude mouse assessed as increased level of cleaved caspase-8 at 20 mg/kg after 6 days by Western blot analysis relative to control; format: functional, organism-based
Outline: (§3)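 Female nude mice, 6 weeks old, received 1.5 × 10^6 HCT-116 cells in the right flank. At ~750 mm3 mice were split into groups of 5 and dosed from day 19 at 20 mg kg−1 near the tumour, vehicle as control. Tumours were harvested at sacrifice on day 25 and homogenised in RIPA buffer. Equal protein loaded, transferred to PVDF, blocked in 5% milk/TBST, primary antibodies overnight at 4 °C, HRP secondary, ECL detection.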

[26] = Cell cycle arrest in human DLD1 cells assessed as accumulation at sub-G1 phase at 50 uM after 48 hrs using propidium iodide staining by FACS analysis; format: functional, cell-based; conditions: DLD-1; outline: as §1
HCT-116 [27] = experiment: Antitumor activity against human HCT116 cells xenografted in nude mouse assessed as reduction in tumor volume at 20 mg/kg after 6 days; format: functional; parameters: scale not given: the % may be the effect or the level left
[28] = Selectivity ratio of human HCT116 cells over human THP1 cells; format: ADME, cell-based, HCT-116; conditions: HCT116 cells versus THP1 cells
[29] = Selectivity ratio of human DLD1 cells over human THP1 cells; format: ADME, cell-based, THP-1; conditions: DLD1 cells versus THP1 cells
HCT-116 [30] = experiment: Inhibition of colony formation in human HCT116 cells at 15 uM after 2 weeks using crystal violet staining; format: functional; conditions: HCT-116, 336 h
HCT-116 [31] = experiment: Inhibition of colony formation in human HCT116 cells at 50 uM after 2 weeks using crystal violet staining; format: functional, cell-based; outline: as §2
HCT-116 [32] = experiment: Induction of apoptosis in human HCT116 cells assessed as increased level of procaspase-8 at 10 uM by Western blot analysis; format: functional, cell-based
HCT-116 [33] = experiment: Antitumor activity against human HCT116 cells xenografted in nude mouse assessed as reduction in tumor volume at 20 mg/kg measured up to 25 days; format: functional; parameters: scale not given: the % may be the effect or the level left
HCT-116 [34] = experiment: Induction of apoptosis in human HCT116 cells xenografted in nude mouse assessed as increased level of cleaved caspase-3 at 20 mg/kg after 6 days by Western blot analysis relative to control; format: functional, organism-based; outline: as §3
HCT-116 [35] = experiment: Induction of apoptosis in human HCT116 cells assessed as decreased level of procaspase-8 at 50 uM by Western blot analysis; format: functional, cell-based
A549 [36] = experiment: Selectivity for human HCT8 cells over human A549 cells; format: functional
A549 [37] = experiment: Selectivity ratio of human DLD1 cells over human A549 cells; format: functional
[38] = Selectivity ratio of human DLD1 cells over CHO cells; format: cell-based; conditions: Chinese hamster (CHO), DLD1 cells versus CHO cells
[39] = Toxicity in RBC (unknown origin) assessed as hemolytic activity; format: cell-based, Erythrocyte; conditions: red blood cells
HCT-116 [40] = experiment: Cell cycle arrest in human HCT116 cells assessed as accumulation at sub-G1 phase at 50 uM after 48 hrs using propidium iodide staining by FACS analysis; format: functional
HCT-8 [41] = experiment: Ratio of lithocholic acid IC50 to compound IC50 for human HCT8 cells assessed as cell viability after 48 hrs by MTT assay; format: functional
[42] = Selectivity ratio of human HCT116 cells over CHO cells; format: cell-based; conditions: Chinese hamster (CHO), HCT116 cells versus CHO cells
HCT-116 [43] = experiment: Induction of apoptosis in human HCT116 cells xenografted in nude mouse assessed as increased level of cleaved caspase-7 at 20 mg/kg after 6 days by Western blot analysis relative to control; format: functional, organism-based; outline: as §3

Compound: COC(=O)CC[C@@H](C)[C@H]1CC[C@H]2[C@@H]3CC[C@@H]4C[C@H](OC(=O)C[N+]5(C)CCCC5)CC[C@]4(C)[C@H]3CC[C@]12C.[Cl-]
- IC50 (HCT-116 [1]): 17.8 µM
- Retention_time [2]: 8.23 min
- IC50 [3]: 17 µM
- IC50 [4]: 36.4 µM

Compound: COC(=O)CC[C@@H](C)[C@H]1CC[C@H]2[C@@H]3CC[C@@H]4C[C@H](OC(=O)C[n+]5ccccc5)CC[C@]4(C)[C@H]3CC[C@]12C.[Cl-]
- IC50 (HCT-116 [1]): 26.5 µM
- Retention_time [2]: 7.84 min
- IC50 [3]: 35.4 µM
- IC50 [4]: 35.4 µM

Compound: COC(=O)CC[C@@H](C)[C@H]1CC[C@H]2[C@@H]3CC[C@@H]4C[C@H](OC(=O)CN5CCSCC5)CC[C@]4(C)[C@H]3CC[C@]12C.Cl
- IC50 (HCT-116 [1]): 87.3 µM
- Retention_time [2]: 28.63 min
- IC50 [3]: 163 µM
- IC50 [4]: 130 µM

Compound: C[C@H](CCC(=O)O)[C@H]1CC[C@H]2[C@@H]3CC[C@@H]4C[C@H](O)CC[C@]4(C)[C@H]3CC[C@]12C [LITHOCHOLIC ACID]
- Activity (HCT-116 [5]): inactive
- Activity (HCT-116 [6]): 8.88%
- inhibition (HCT-8 [7]): inactive
- IC50 (HCT-116 [1]): 81.1 µM
- Activity (HCT-116 [8]): 13.15%
- inhibition (DLD-1): inactive
- Activity [9]: inactive
- IC50 [3]: 173 µM
- Activity (HCT-116 [10]): 18.79%
- inhibition (HCT-116 [11]): inactive
- Activity (HCT-116 [12]): 10.21%
- Activity (HCT-116 [13]): 11.54%
- Activity (HCT-116 [14]): 21.89%
- IC50 [4]: 97.4 µM
- Activity [15]: inactive

Compound: COC(=O)CC[C@@H](C)[C@H]1CC[C@H]2[C@@H]3CC[C@@H]4C[C@H](OC(=O)C[N+]5(C)CCCCC5)CC[C@]4(C)[C@H]3CC[C@]12C.[Cl-]
- Ratio IC50 (HCT-116 [16]): 6
- Ratio (HCT-116 [17]): 2
- selectivity ratio (A549 [18]): 2
- Activity (HCT-116 [6]): 12.47%
- selectivity ratio [19]: 5
- Ratio (HCT-116 [20]): 1.3
- Activity (HCT-116 [21]): Active
- Activity (HCT-116 [22]): Active
- Activity [23]: 40%
- inhibition (HCT-8 [7]): Active
- selectivity ratio [24]: 5
- Activity (HCT-116 [25]): Active
- Activity [26]: 80%
- Activity (HCT-116 [27]): 75%
- selectivity ratio [28]: 5
- IC50 (HCT-116 [1]): 11.7 µM
- Activity (HCT-116 [8]): 26.63%
- Retention_time [2]: 8.12 min
- inhibition (DLD-1): Active
- selectivity ratio [29]: 5
- inhibition at 15 µM (HCT-116 [30]): 50%
- IC50 [3]: 13.7 µM
- inhibition (HCT-116 [31]): Active
- Activity (HCT-116 [32]): inactive
- Activity (HCT-116 [33]): 75%
- Activity (HCT-116 [34]): Active
- Activity (HCT-116 [35]): Active
- selectivity ratio (A549 [36]): 2
- selectivity ratio (A549 [37]): 2
- selectivity ratio [38]: 5
- Activity (HCT-116 [10]): 23.57%
- HC50 [39]: > 1 mM
- Activity (HCT-116 [40]): 80%
- Ratio IC50 (HCT-8 [41]): 6
- Activity (HCT-116 [12]): 9.04%
- selectivity ratio [42]: 3
- Activity (HCT-116 [13]): 15.78%
- Activity (HCT-116 [43]): Active
- Activity (HCT-116 [14]): 41.19%
- IC50 [4]: 14.7 µM

Compound: COC(=O)CC[C@@H](C)[C@H]1CC[C@H]2[C@@H]3CC[C@@H]4C[C@H](OC(=O)C[N+]56CCN(CC5)CC6)CC[C@]4(C)[C@H]3CC[C@]12C.[Cl-]
- IC50 (HCT-116 [1]): 60.7 µM
- Retention_time [2]: 7.98 min
- IC50 [3]: 46.4 µM
- IC50 [4]: 76.4 µM
